The values below come from ChEMBL document CHEMBL1124409, “Preparation and biodistribution of 1-[2-(3-[125I]iodo-4-aminophenyl)ethyl]-4-[3-(trifluoromethyl) phenyl]piperazine and 1-[2-(3-[125I]iodo-4-azidophenyl)ethyl]-4-[3-(trifluoromethyl)phenyl] piperazine” (J Med Chem, 1989).

Data set [1] relates to Rattus norvegicus. Briefly: Biodistribution of the radio labelled compound (azido-[125I]-IPAPP) in rat blood after 15 min of intravenous injection. It is filed as ADME, organism-based. The note with it: in vivo. The method, boiled down:
(§1)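 Rats received the radioligand in 0.2 mL saline into the femoral vein under ether anesthesia. They were killed by cardiac excision at set times post-injection. Organs were removed and gamma-counted at about 50% efficiency. % dose/organ was calculated against diluted aliquots of the injected material. Values are the average of three rats.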

The subject of data set [2] is Rattus norvegicus. Briefly: Biodistribution of the radio labelled compound (azido-[125I]-IPAPP) in rat blood after 2 min of intravenous injection. The note with it: in vivo. It counts as ADME, organism-based. The method, boiled down: as §1
In data set [3] the test system is Rattus norvegicus. The experiment in a line: Biodistribution of the radio labelled compound (azido-[125I]-IPAPP) in rat blood after 30 min of intravenous injection. It counts as ADME, organism-based. The settings on record: in vivo, 0.5 h. The method, boiled down:
as §1

In data set [4] the test system is Rattus norvegicus. Briefly: Biodistribution of the radio labelled compound (azido-[125I]-IPAPP) in rat brain after 15 min of intravenous injection. It counts as ADME, organism-based. The note with it: in vivo. The method, boiled down:
as §1

Data set [5] has as its system Rattus norvegicus. Briefly: Biodistribution of the radio labelled compound (azido-[125I]-IPAPP) in rat brain after 2 min of intravenous injection. It counts as ADME, organism-based. The settings on record: in vivo. The method, boiled down:
as §1

Data set [6] relates to Rattus norvegicus. The experiment in a line: Biodistribution of the radio labelled compound (azido-[125I]-IPAPP) in rat brain after 30 min of intravenous injection. It counts as ADME, organism-based. The settings on record: in vivo, 0.5 h. The method, boiled down:
as §1

Data set [7] relates to Rattus norvegicus. Briefly: Biodistribution of the radio labelled compound (azido-[125I]-IPAPP) in rat heart after 15 min of intravenous injection. The settings on record: in vivo. It counts as ADME, organism-based. The method, boiled down: as §1
The test system of data set [8] is Rattus norvegicus. Briefly: Biodistribution of the radio labelled compound (azido-[125I]-IPAPP) in rat heart after 2 min of intravenous injection. It counts as ADME, organism-based. The note with it: in vivo. The method, boiled down:
as §1

In data set [9] the test system is Rattus norvegicus. Briefly: Biodistribution of the radio labelled compound (azido-[125I]-IPAPP) in rat lungs after 2 min of intravenous injection. The settings on record: in vivo. It counts as ADME, organism-based, Lung. The method, boiled down: as §1
Data set [10] relates to Rattus norvegicus. The experiment in a line: Biodistribution of the radio labelled compound (azido-[125I]-IPAPP) in rat muscle after 15 min of intravenous injection. It counts as ADME, organism-based, Muscle tissue. The settings on record: in vivo. The method, boiled down: as §1
Data set [11] has as its system Rattus norvegicus. The experiment in a line: Biodistribution of the radio labelled compound (azido-[125I]-IPAPP) in rat muscle after 2 min of intravenous injection. It is filed as ADME, organism-based, Muscle tissue. The settings on record: in vivo. The method, boiled down: as §1
The subject of data set [12] is Rattus norvegicus. The experiment in a line: Biodistribution of the radio labelled compound (azido-[125I]-IPAPP) in rat muscle after 30 min of intravenous injection. It counts as ADME, organism-based, Muscle tissue. The settings on record: in vivo, 0.5 h. The method, boiled down:
as §1

The subject of data set [13] is Rattus norvegicus. Briefly: Biodistribution of the radio labelled compound (azido-[125I]-IPAPP) in rat heart after 30 min of intravenous injection. It is filed as ADME, organism-based. The note with it: in vivo, 0.5 h. The method, boiled down: as §1
For data set [14], the system named is Rattus norvegicus. Briefly: Biodistribution of the radio labelled compound (azido-[125I]-IPAPP) in rat liver after 15 min of intravenous injection. It is filed as ADME, organism-based. The note with it: in vivo. The method, boiled down: as §1
In data set [15] the test system is Rattus norvegicus. The experiment in a line: Biodistribution of the radio labelled compound (azido-[125I]-IPAPP) in rat liver after 2 min of intravenous injection. It counts as ADME, organism-based. The settings on record: in vivo. The method, boiled down: as §1
Data set [16] relates to Rattus norvegicus. Briefly: Biodistribution of the radio labelled compound (azido-[125I]-IPAPP) in rat lungs after 15 min of intravenous injection. It counts as ADME, organism-based, Lung. The settings on record: in vivo. The method, boiled down:
as §1

In data set [17] the test system is Rattus norvegicus. The experiment in a line: Biodistribution of the radio labelled compound (azido-[125I]-IPAPP) in rat liver after 30 min of intravenous injection. It is filed as ADME, organism-based. The note with it: in vivo, 0.5 h. The method, boiled down: as §1
Data set [18] deals with Rattus norvegicus. Briefly: Biodistribution of the radio labelled compound (azido-[125I]-IPAPP) in rat lungs after 30 min of intravenous injection. The note with it: in vivo, 0.5 h. It counts as ADME, organism-based, Lung. The method, boiled down:
as §1

In data set [19] the test system is Rattus norvegicus. The experiment in a line: Ratio of biodistribution of the radio labelled compound ([125I]IPAPP) in rat brain to rat blood after 15 min of intravenous injection. It counts as ADME, organism-based. The method, boiled down: (§2)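 Rats, three per time point, received the radioligand in 0.2 mL saline into the femoral vein under ether anesthesia. They were killed by cardiac excision at 2, 15 or 30 min. Brain and blood were removed and gamma-counted at about 50% efficiency. Percent dose per organ was taken as tissue counts divided by diluted aliquots of the injected material.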

Data set [20] deals with Rattus norvegicus. The experiment in a line: Ratio of biodistribution of the radio labelled compound ([125I]IPAPP) in rat brain to rat blood after 2 min of intravenous injection. It counts as ADME, organism-based. The method, boiled down:
as §2

Data set [21] deals with Rattus norvegicus. The experiment in a line: Ratio of biodistribution of the radio labelled compound ([125I]IPAPP) in rat brain to rat blood after 30 min of intravenous injection. The settings on record: 0.5 h. It counts as ADME, organism-based. The method, boiled down:
as §2

The test system of data set [22] is Rattus norvegicus. The experiment in a line: Ratio of biodistribution of the radio labelled compound (azido-[125I]-IPAPP) in rat brain to rat blood after 15 min of intravenous injection. It is filed as ADME, organism-based.
Data set [23] has as its system Rattus norvegicus. The experiment in a line: Ratio of biodistribution of the radio labelled compound (azido-[125I]-IPAPP) in rat brain to rat blood after 2 min of intravenous injection. It is filed as ADME, organism-based.
Data set [24] deals with Rattus norvegicus. Briefly: Ratio of biodistribution of the radio labelled compound (azido-[125I]-IPAPP) in rat brain to rat blood after 30 min of intravenous injection. It is filed as ADME, organism-based. The note with it: 0.5 h.

As to `Nc1ccc(CCN2CCN(c3cccc(C(F)(F)F)c3)CC2)cc1I`, the Dose/organ was 2.23% in the data set on Rattus norvegicus [1]; 6.99% in the data set with Rattus norvegicus [2]; 1.96% in the data set on Rattus norvegicus [3]; 0.91% in the data set on Rattus norvegicus [4]; 1.68% with Rattus norvegicus [5]; 0.935% in the data set with Rattus norvegicus [6]. Besides, the Dose/organ in the data set with Rattus norvegicus [7] is on record as 0.309%; with Rattus norvegicus [8] it was 2.34%; in the data set with Rattus norvegicus [9], 14.2%; in the data set on Rattus norvegicus [10], 13.6%; in the data set on Rattus norvegicus [11], 6.51%; with Rattus norvegicus [12], 11.8%. Further, the Dose/organ in the data set on Rattus norvegicus [13] came to 0.262%; in the data set with Rattus norvegicus [14] it was 19.4%; in the data set on Rattus norvegicus [15], 13.1%; in the data set on Rattus norvegicus [16] it was 3.15%; in the data set with Rattus norvegicus [17] it was 18.9%; with Rattus norvegicus [18], 4.16%. In addition, the Ratio with Rattus norvegicus [19] stood at 4.92; in the data set with Rattus norvegicus [20], 2.63; with Rattus norvegicus [21], 4.76.

As to `[N-]=[N+]=Nc1ccc(CCN2CCN(c3cccc(C(F)(F)F)c3)CC2)cc1I`, the Dose/organ in the data set with Rattus norvegicus [1] turned out to be 3.21%; in the data set on Rattus norvegicus [2] it was 9.74%; in the data set on Rattus norvegicus [3], 2.76%; in the data set with Rattus norvegicus [4], 0.667%; with Rattus norvegicus [5] it was 0.503%; in the data set on Rattus norvegicus [6], 0.75%. The Dose/organ is reported as 0.548% in the data set with Rattus norvegicus [7]; 1.4% with Rattus norvegicus [8]; 6.5% with Rattus norvegicus [9]; 16.6% in the data set with Rattus norvegicus [10]; 11.8% in the data set on Rattus norvegicus [11]; 14.4% with Rattus norvegicus [12]. For the same compound, the Dose/organ with Rattus norvegicus [13] is 0.372%; in the data set with Rattus norvegicus [14], 34.3%; in the data set with Rattus norvegicus [15] it was 32.5%; with Rattus norvegicus [16] it was 2.15%; in the data set on Rattus norvegicus [17] it was 28.5%; in the data set on Rattus norvegicus [18], 1.73%. In addition, the Ratio was determined as 1.99 in the data set with Rattus norvegicus [22], 0.499 with Rattus norvegicus [23] and 2.53 in the data set on Rattus norvegicus [24].
